According to ChEMBL document CHEMBL1123419, “Synthesis and antiviral activity of sulfonamidobenzophenone oximes and sulfonamidobenzamides” (1986):
≈ marks a conversion by molar mass, not a printed value.

Experiments:
Poliovirus 1 = test: microbe, parasite or virus in culture; format: functional; conditions: Enterovirus C; read-out: ED50 (the source's name)
Enterovirus [1] = test: Antiviral activity against rhinovirus 10 using plaque-inhibition assay; format: functional; conditions: read-out: ED50 (the source's name)
How it was run: (§1)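 Plaque reduction: confluent monolayers were infected with 100-200 PFU. Hela (Ohio) cells were used for rhinoviruses 10 and 1A and coxsackieviruses B4 and A9, CV-1 for poliovirus type 1 Mahoney, and LLC-MK2 for enterovirus 70. Cells were overlaid with 2.0% agar in MEM plus 4% FBS containing serial compound concentrations. Incubation was 37 °C for polio/coxsackie and 33 °C for rhino/enterovirus, with a neutral red (0.004%) second overlay. ED50 was taken from the dose-response curve.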

CV-1 = test: Chemotherapeutic index in CV-1 cells (chemotherapeutic index=50% cytotoxic dose/50% effective dose).; format: functional, Cercopithecidae
How it was run: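 Index = 50% cytotoxic dose / 50% plaque-inhibition dose. For cytotoxicity, 200 cells/mL in suspension were mixed with 10% FBS MEM carrying serial compound dilutions and incubated 7 days at 37 °C under 5% CO2. Colonies were stained with 1% crystal violet and counted, and the 50% cytotoxic dose was read from the dose-response curve.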

Enterovirus [2] = test: Antiviral activity against rhinovirus 1A using plaque-inhibition assay; format: functional; conditions: read-out: ED50 (the source's name)
How it was run: as §1

With CN(C)S(=O)(=O)Nc1ccc(C(=O)Nc2ccc(C(C)(C)C)cc2)cc1 the EC50 (Poliovirus 1) was 0.12 mg/L (≈ 0.32 µM).
In the case of COc1cccc(/C(=N\O)c2cccc(NS(=O)(=O)N(C)C)c2)c1, the EC50 (Enterovirus [1]) is reported as 0.41 mg/L (≈ 1.17 µM), the EC50 (Poliovirus 1) is reported as 0.34 mg/L (≈ 0.973 µM) and the Chemotherapeutic index (CV-1) is reported as 74.
In the case of Cc1ccc(NS(=O)(=O)C(C)C)cc1C(=O)Nc1ccc(Cl)cc1, the EC50 (Poliovirus 1) is reported as 12 mg/L (≈ 32.7 µM).
COc1ccc(/C(=N\O)c2cccc(NS(=O)(=O)C(C)C)c2)cc1 was tested, and the EC50 (Enterovirus [1]) was 0.62 mg/L (≈ 1.78 µM), the EC50 (Poliovirus 1) was 0.36 mg/L (≈ 1.03 µM) and the Chemotherapeutic index (CV-1) was 32.
CN(C)S(=O)(=O)Nc1ccc(C(=O)Nc2ccc(Cl)cc2)cc1 showed an EC50 (Enterovirus [2]) of 0.32 mg/L (≈ 0.904 µM), an EC50 (Poliovirus 1) of 0.5 mg/L (≈ 1.41 µM) and a Chemotherapeutic index (CV-1) of 220.
With CSc1ccc(/C(=N\O)c2cccc(NS(=O)(=O)N(C)C)c2)cc1 the EC50 (Enterovirus [1]) was 0.26 mg/L (≈ 0.711 µM), the EC50 (Poliovirus 1) was 0.32 mg/L (≈ 0.876 µM) and the Chemotherapeutic index (CV-1) was 9.
Molecule CN(C)S(=O)(=O)Nc1cccc(/C(=N/O)c2ccc3c(c2)OCO3)c1 has an EC50 (Poliovirus 1) of 3.4 mg/L (≈ 9.36 µM).
CCCc1ccc(NC(=O)c2ccc(NS(=O)(=O)N(C)C)cc2)cc1 was tested, and the EC50 (Enterovirus [2]) was 0.15 mg/L (≈ 0.415 µM), the EC50 (Poliovirus 1) was 0.16 mg/L (≈ 0.443 µM) and the Chemotherapeutic index (CV-1) was 6.
With COc1ccc(/C(=N\O)c2cccc(NS(=O)(=O)N3CCCC3)c2)cc1 the EC50 (Poliovirus 1) was 1.1 mg/L (≈ 2.93 µM).
CC(C)S(=O)(=O)Nc1ccc(C(=O)Nc2ccc(C(F)(F)F)cc2)cc1 was tested, and the EC50 (Poliovirus 1) was 0.25 mg/L (≈ 0.647 µM).
In the case of CC(C)S(=O)(=O)Nc1cccc(C(=O)Nc2ccc(Br)cc2)c1, the EC50 (Poliovirus 1) is reported as 0.7 mg/L (≈ 1.76 µM).
CN(C)S(=O)(=O)Nc1ccc(C(=O)Nc2ccc(I)cc2)cc1 gave an EC50 (Enterovirus [2]) of 0.3 mg/L (≈ 0.674 µM), an EC50 (Poliovirus 1) of 0.3 mg/L (≈ 0.674 µM) and a Chemotherapeutic index (CV-1) of 5.
In the case of CCCCc1ccc(NC(=O)c2ccc(NS(=O)(=O)C(C)C)cc2)cc1, the EC50 (Poliovirus 1) is reported as 0.16 mg/L (≈ 0.427 µM).
CC(C)S(=O)(=O)Nc1cccc(/C(=N/O)c2ccc(CO)cc2)c1 showed an EC50 (Enterovirus [1]) of 0.39 mg/L (≈ 1.12 µM).
CCCOc1ccc(NC(=O)c2ccc(NS(=O)(=O)N(C)C)cc2)cc1 was tested, and the EC50 (Poliovirus 1) was 0.7 mg/L (≈ 1.85 µM).
For COc1ccc(NC(=O)c2cccc(NS(=O)(=O)N(C)C)c2)cc1, the EC50 (Poliovirus 1) was 4 mg/L (≈ 11.4 µM).
Molecule CC(C)c1ccc(NC(=O)c2ccc(NS(=O)(=O)N(C)C)cc2)cc1 has an EC50 (Enterovirus [2]) of 0.1 mg/L (≈ 0.277 µM), an EC50 (Poliovirus 1) of 0.21 mg/L (≈ 0.581 µM) and a Chemotherapeutic index (CV-1) of 10.
CN(C)S(=O)(=O)Nc1cccc(C(=O)Nc2ccc(Br)cc2)c1 gave an EC50 (Poliovirus 1) of 1.7 mg/L (≈ 4.27 µM).
For CC(C)S(=O)(=O)Nc1cccc(C(=O)Nc2cccc([N+](=O)[O-])c2)c1, the EC50 (Poliovirus 1) was > 25 mg/L.
Work on COC(=O)c1ccc(NC(=O)c2cccc(NS(=O)(=O)C(C)C)c2)cc1 yielded an EC50 (Poliovirus 1) of 4 mg/L (≈ 10.6 µM).
In the case of CS(=O)(=O)Nc1cccc(C(=O)Nc2ccccc2)c1, the EC50 (Poliovirus 1) is reported as > 50 mg/L.
With CCc1ccc(NC(=O)c2ccc(NS(=O)(=O)N(C)C)cc2)cc1 the EC50 (Enterovirus [2]) was 0.2 mg/L (≈ 0.576 µM), the EC50 (Poliovirus 1) was 0.36 mg/L (≈ 1.04 µM) and the Chemotherapeutic index (CV-1) was 10.
Molecule CN(C)S(=O)(=O)Nc1ccc(C(=O)Nc2ccc(C(F)(F)F)cc2)cc1 has an EC50 (Enterovirus [2]) of 0.17 mg/L (≈ 0.439 µM), an EC50 (Poliovirus 1) of 0.18 mg/L (≈ 0.465 µM) and a Chemotherapeutic index (CV-1) of 19.
With COCc1ccc(/C(=N\O)c2cccc(NS(=O)(=O)N(C)C)c2)cc1 the EC50 (Enterovirus [1]) was 0.36 mg/L (≈ 0.991 µM), the EC50 (Poliovirus 1) was 0.25 mg/L (≈ 0.688 µM) and the Chemotherapeutic index (CV-1) was 28.
CC(C)S(=O)(=O)Nc1cccc(C(=O)Nc2ccccc2)c1 gave an EC50 (Poliovirus 1) of 7 mg/L (≈ 22 µM).
Work on CCCCc1ccc(NC(=O)c2cccc(NS(=O)(=O)C(C)C)c2)cc1 yielded an EC50 (Poliovirus 1) of 0.42 mg/L (≈ 1.12 µM).
Work on CN(C)S(=O)(=O)Nc1cccc(/C(=N/O)c2ccc(CO)cc2)c1 yielded an EC50 (Enterovirus [1]) of 0.37 mg/L (≈ 1.06 µM), an EC50 (Poliovirus 1) of 0.4 mg/L (≈ 1.14 µM) and a Chemotherapeutic index (CV-1) of 55.
Molecule CN(C)S(=O)(=O)Nc1ccc(C(=O)Nc2cccc(Br)c2)cc1 has an EC50 (Poliovirus 1) of 5 mg/L (≈ 12.6 µM).
COCc1ccc(/C(=N\O)c2cccc(NS(=O)(=O)C(C)C)c2)cc1 was tested, and the EC50 (Enterovirus [1]) was 0.98 mg/L (≈ 2.7 µM), the EC50 (Poliovirus 1) was 0.22 mg/L (≈ 0.607 µM) and the Chemotherapeutic index (CV-1) was 68.
In the case of CN(C)S(=O)(=O)Nc1cccc(C(=O)NC2CCCCC2)c1, the EC50 (Poliovirus 1) is reported as 28 mg/L (≈ 86 µM).
For CC(C)S(=O)(=O)Nc1cccc(C(=O)NC(c2ccccc2)c2ccccc2)c1, the EC50 (Poliovirus 1) was > 50 mg/L.
CC(C)Cc1ccc(NC(=O)c2ccc(NS(=O)(=O)N(C)C)cc2)cc1 was tested, and the EC50 (Enterovirus [2]) was 0.13 mg/L (≈ 0.346 µM), the EC50 (Poliovirus 1) was 0.16 mg/L (≈ 0.426 µM) and the Chemotherapeutic index (CV-1) was 7.
In the case of O=C(Nc1ccccc1)c1cccc(NS(=O)(=O)N2CCCCC2)c1, the EC50 (Poliovirus 1) is reported as 11 mg/L (≈ 30.6 µM).
For CN(C)S(=O)(=O)Nc1cccc(C(=O)Nc2ccc(C(F)(F)F)cc2)c1, the EC50 (Poliovirus 1) was 0.46 mg/L (≈ 1.19 µM).
Work on CC(C)S(=O)(=O)Nc1cccc(C(=O)Nc2cccc(Cl)c2)c1 yielded an EC50 (Poliovirus 1) of 1.5 mg/L (≈ 4.25 µM).
With COC(=O)c1cccc(NC(=O)c2ccc(NS(=O)(=O)N(C)C)cc2)c1 the EC50 (Poliovirus 1) was 1.2 mg/L (≈ 3.18 µM).
CN(C)S(=O)(=O)Nc1cccc(C(=O)Nc2ccccn2)c1 showed an EC50 (Poliovirus 1) of 44 mg/L (≈ 137 µM).
CC(C)S(=O)(=O)Nc1cccc(C(=O)Nc2ccc(Cl)cc2)c1 was tested, and the EC50 (Poliovirus 1) was 1.2 mg/L (≈ 3.4 µM).
Molecule CN(C)S(=O)(=O)Nc1cc(C(=O)Nc2ccccc2)ccc1Cl has an EC50 (Poliovirus 1) of 10 mg/L (≈ 28.3 µM).
